For 22 compounds, MIC and Ratio results are on record in ChEMBL document CHEMBL3085670, “Synthesis, biological evaluation and docking studies of 4-aryloxymethyl coumarins derived from substructures and degradation products of vancomycin” (2013).

In brackets after ≈: the same amount, converted by molar mass.

Holding throughout (assay type): functional
The subject of test [1] is Candida albicans. Briefly: Antifungal activity against Candida albicans ATCC 2091 after 24 hrs by broth microdilution method. The settings on record: ATCC 2091, 24 h. The gist of the method:
(§1)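 Broth dilution MIC, with fluconazole as the comparator. Each drug was serially diluted tenfold in BHI broth over nine tubes (10^-1 to 10^-9). Each tube received a suspension of stock culture diluted in BHI. Tubes were kept 24 h at 37 °C, and growth was judged by turbidity.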
For orientation: In broth dilution the organism is exposed to a series of concentrations in liquid medium.

The test system of test [2] is Enterococcus faecalis. Briefly: Antibacterial activity against Enterococcus faecalis ATCC 35550 after 24 hrs by broth microdilution method. To be noted: ATCC 35550, 24 h. The method, boiled down: (§2)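 Broth dilution MIC, with ciprofloxacin as the comparator. Nine […] serial dilutions of each drug (10^-1 to 10^-9) were made in brain heart infusion (BHI) broth. Stock culture was diluted into BHI, and this suspension was added to each dilution tube. Tubes were incubated 24 h at 37 °C, and the MIC was read by turbidity.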

Test [3] has as its system Pseudomonas aeruginosa. Briefly: Antibacterial activity against Pseudomonas aeruginosa ATCC 25619 after 24 hrs by broth microdilution method. To be noted: ATCC 25619, 24 h. The gist of the method:
as §2

Test [4] has as its system Staphylococcus aureus. Briefly: Antibacterial activity against Staphylococcus aureus ATCC 12598 after 24 hrs by broth microdilution method. The settings on record: ATCC 12598, 24 h. The gist of the method: as §2
Test [5] has as its system Aspergillus niger. Kind of test: Antifungal activity against Aspergillus niger ATCC 9029 after 24 hrs by broth microdilution method. The settings on record: ATCC 9029, 24 h. The method, boiled down:
as §1

In test [6] the test system is Escherichia coli. Briefly: Antibacterial activity against Escherichia coli ATCC 25922 after 24 hrs by broth microdilution method. To be noted: ATCC 25922, 24 h. The method, boiled down: as §2
Test [7] deals with Candida albicans. Kind of test: Ratio of fluconazole MIC to compound MIC for Candida albicans ATCC 2091 after 24 hrs by broth microdilution method.
Test [8] has as its system Aspergillus niger. Briefly: Ratio of fluconazole MIC to compound MIC for Aspergillus niger ATCC 9029 after 24 hrs by broth microdilution method.

For the compound `CCOC(=O)c1cc(O)c(OCc2cc(=O)oc3c2ccc2ccccc23)c(O)c1`, the MIC (commonly the lowest concentration that inhibits growth of the organism) in test [1] was 100 µg/mL (≈ 246 µM); in test [2], 0.2 µg/mL (≈ 0.492 µM); in test [3] it was 100 µg/mL (≈ 246 µM); in test [4], 1.6 µg/mL (≈ 3.94 µM); in test [5] it was 100 µg/mL (≈ 246 µM); in test [6], 100 µg/mL (≈ 246 µM).

For `CCOC(=O)c1cc(O)c(OCc2cc(=O)oc3ccc(OC)cc23)c(O)c1`, the minimum inhibitory concentration (MIC) in test [1] amounted to 100 µg/mL (≈ 259 µM); in test [2] it was 0.2 µg/mL (≈ 0.518 µM); in test [3] it was 100 µg/mL (≈ 259 µM); in test [4], 0.8 µg/mL (≈ 2.07 µM); in test [5], 100 µg/mL (≈ 259 µM); in test [6], 100 µg/mL (≈ 259 µM).

`CCOC(=O)c1cc(O)c(OCc2cc(=O)oc3cc(OC)ccc23)c(O)c1`: the MIC worked out at 100 µg/mL (≈ 259 µM) in test [1]; 0.8 µg/mL (≈ 2.07 µM) in test [2]; 100 µg/mL (≈ 259 µM) in test [3]; 1.6 µg/mL (≈ 4.14 µM) in test [4]; 100 µg/mL (≈ 259 µM) in test [5]; 100 µg/mL (≈ 259 µM) in test [6].

As for `CCOC(=O)c1cc(O)c(OCc2cc(=O)oc3ccc(Cl)cc23)c(O)c1`, the MIC stood at 100 µg/mL (≈ 256 µM) in test [1]; 0.2 µg/mL (≈ 0.512 µM) in test [2]; 100 µg/mL (≈ 256 µM) in test [3]; 0.4 µg/mL (≈ 1.02 µM) in test [4]; 100 µg/mL (≈ 256 µM) in test [5]; 100 µg/mL (≈ 256 µM) in test [6].

For the compound `CCOC(=O)c1cc(O)c(OCc2cc(=O)oc3cc(Cl)ccc23)c(O)c1`, the minimum inhibitory concentration (MIC) in test [1] stood at 100 µg/mL (≈ 256 µM); in test [2], 3.12 µg/mL (≈ 8 µM); in test [3] it was 100 µg/mL (≈ 256 µM); in test [4], 12.5 µg/mL (≈ 32 µM); in test [5], 100 µg/mL (≈ 256 µM); in test [6], 100 µg/mL (≈ 256 µM).

As to `CCOC(=O)C(Cc1ccc(OCc2cc(=O)oc3ccc(C)cc23)cc1)NC(=O)c1ccccc1` (stereo unspecified), the Ratio amounted to 80 in test [7] and 40 in test [8]. Besides, the MIC was found to be 0.2 µg/mL (≈ 0.412 µM) in test [1]; 0.8 µg/mL (≈ 1.65 µM) in test [2]; 100 µg/mL (≈ 206 µM) in test [3]; 100 µg/mL (≈ 206 µM) in test [4]; 0.2 µg/mL (≈ 0.412 µM) in test [5]; 100 µg/mL (≈ 206 µM) in test [6].

Turning to `CCOC(=O)C(Cc1ccc(OCc2cc(=O)oc3cc(C)ccc23)cc1)NC(=O)c1ccccc1` (stereo unspecified), the Ratio in test [7] came out at 80; in test [8], 40. The MIC was 0.2 µg/mL (≈ 0.412 µM) in test [1]; 0.8 µg/mL (≈ 1.65 µM) in test [2]; 100 µg/mL (≈ 206 µM) in test [3]; 0.2 µg/mL (≈ 0.412 µM) in test [5]; 100 µg/mL (≈ 206 µM) in test [6].

With `CCOC(=O)C(Cc1ccc(OCc2cc(=O)oc3ccc(OC)cc23)cc1)NC(=O)c1ccccc1` (stereo unspecified), the Ratio in test [7] was determined as 80; in test [8] it was 40. In addition, the minimum inhibitory concentration (MIC) in test [1] was 0.2 µg/mL (≈ 0.399 µM); in test [2] it was 0.4 µg/mL (≈ 0.798 µM); in test [3], 100 µg/mL (≈ 199 µM); in test [4] it was 100 µg/mL (≈ 199 µM); in test [5], 0.2 µg/mL (≈ 0.399 µM); in test [6], 100 µg/mL (≈ 199 µM).

Consider `CCOC(=O)C(Cc1ccc(OCc2cc(=O)oc3cc(OC)ccc23)cc1)NC(=O)c1ccccc1` (stereo unspecified), for which the Ratio was 80 in test [7] and 40 in test [8]. In addition, the MIC in test [1] is 0.2 µg/mL (≈ 0.399 µM); in test [2] it was 0.8 µg/mL (≈ 1.6 µM); in test [3], 100 µg/mL (≈ 199 µM); in test [4] it was 100 µg/mL (≈ 199 µM); in test [5], 0.2 µg/mL (≈ 0.399 µM); in test [6], 100 µg/mL (≈ 199 µM).

Turning to `CCOC(=O)C(Cc1ccc(OCc2cc(=O)oc3cc(C)cc(C)c23)cc1)NC(=O)c1ccccc1` (stereo unspecified), the Ratio in test [8] came out at 40. Besides, the minimal inhibitory concentration (MIC) in test [1] is 1.6 µg/mL (≈ 3.2 µM); in test [2], 0.2 µg/mL (≈ 0.4 µM); in test [3], 100 µg/mL (≈ 200 µM); in test [5] it was 0.2 µg/mL (≈ 0.4 µM); in test [6], 100 µg/mL (≈ 200 µM).

For `CCOC(=O)C(Cc1ccc(OCc2cc(=O)oc3c(C)c(C)ccc23)cc1)NC(=O)c1ccccc1` (stereo unspecified), the Ratio in test [8] was 40. Moreover, the MIC in test [1] amounted to 0.8 µg/mL (≈ 1.6 µM); in test [2], 0.2 µg/mL (≈ 0.4 µM); in test [3], 100 µg/mL (≈ 200 µM); in test [4], 100 µg/mL (≈ 200 µM); in test [5] it was 0.2 µg/mL (≈ 0.4 µM); in test [6], 100 µg/mL (≈ 200 µM).

Consider `CCOC(=O)C(Cc1ccc(OCc2cc(=O)oc3ccc4ccccc4c23)cc1)NC(=O)c1ccccc1` (stereo unspecified), for which the Ratio in test [8] amounted to 40. Also, the minimal inhibitory concentration (MIC) in test [1] is 1.6 µg/mL (≈ 3.07 µM); in test [2] it was 0.4 µg/mL (≈ 0.767 µM); in test [5], 0.2 µg/mL (≈ 0.383 µM); in test [6], 100 µg/mL (≈ 192 µM).

Take `CCOC(=O)C(Cc1ccc(OCc2cc(=O)oc3c2ccc2ccccc23)cc1)NC(=O)c1ccccc1` (stereo unspecified): the Ratio in test [8] turned out to be 40. Also, the MIC in test [1] was 12.5 µg/mL (≈ 24 µM); in test [2], 0.2 µg/mL (≈ 0.383 µM); in test [3] it was 100 µg/mL (≈ 192 µM); in test [4], 50 µg/mL (≈ 95.9 µM); in test [5], 0.2 µg/mL (≈ 0.383 µM); in test [6], 100 µg/mL (≈ 192 µM).

With `CCOC(=O)C(Cc1ccc(OCc2cc(=O)oc3ccc(Cl)cc23)cc1)NC(=O)c1ccccc1` (stereo unspecified), in test [8], the Ratio came out at 40. In addition, the minimal inhibitory concentration (MIC) amounted to 50 µg/mL (≈ 98.8 µM) in test [1]; 0.2 µg/mL (≈ 0.395 µM) in test [2]; 100 µg/mL (≈ 198 µM) in test [3]; 100 µg/mL (≈ 198 µM) in test [4]; 0.2 µg/mL (≈ 0.395 µM) in test [5].

`CCOC(=O)C(Cc1ccc(OCc2cc(=O)oc3cc(Cl)ccc23)cc1)NC(=O)c1ccccc1` (stereo unspecified): the Ratio in test [8] stood at 40. Moreover, the minimal inhibitory concentration (MIC) in test [1] was found to be 50 µg/mL (≈ 98.8 µM); in test [2] it was 0.2 µg/mL (≈ 0.395 µM); in test [3], 100 µg/mL (≈ 198 µM); in test [5], 0.2 µg/mL (≈ 0.395 µM).

As for `CCOC(=O)c1cc(O)c(OCc2cc(=O)oc3ccc(C)cc23)c(O)c1`, the MIC worked out at 100 µg/mL (≈ 270 µM) in test [1]; 0.2 µg/mL (≈ 0.54 µM) in test [2]; 100 µg/mL (≈ 270 µM) in test [3]; 1.6 µg/mL (≈ 4.32 µM) in test [4]; 100 µg/mL (≈ 270 µM) in test [5]; 100 µg/mL (≈ 270 µM) in test [6].

In the case of `CCOC(=O)c1cc(O)c(OCc2cc(=O)oc3cc(C)ccc23)c(O)c1`, the minimum inhibitory concentration (MIC) came to 100 µg/mL (≈ 270 µM) in test [1]; 0.2 µg/mL (≈ 0.54 µM) in test [2]; 100 µg/mL (≈ 270 µM) in test [3]; 12.5 µg/mL (≈ 33.8 µM) in test [4]; 100 µg/mL (≈ 270 µM) in test [5]; 100 µg/mL (≈ 270 µM) in test [6].

For `CCOC(=O)c1cc(O)c(OCc2cc(=O)oc3cc(C)cc(C)c23)c(O)c1`, the MIC in test [1] stood at 100 µg/mL (≈ 260 µM); in test [2], 0.2 µg/mL (≈ 0.52 µM); in test [3], 100 µg/mL (≈ 260 µM); in test [4], 0.8 µg/mL (≈ 2.08 µM); in test [5] it was 100 µg/mL (≈ 260 µM); in test [6], 100 µg/mL (≈ 260 µM).

On to `CCOC(=O)c1cc(O)c(OCc2cc(=O)oc3c(C)c(C)ccc23)c(O)c1`, for which the minimum inhibitory concentration (MIC) in test [1] was determined as 100 µg/mL (≈ 260 µM); in test [2], 0.2 µg/mL (≈ 0.52 µM); in test [3], 100 µg/mL (≈ 260 µM); in test [4], 0.2 µg/mL (≈ 0.52 µM); in test [5] it was 100 µg/mL (≈ 260 µM); in test [6], 100 µg/mL (≈ 260 µM).

Regarding `CCOC(=O)c1cc(O)c(OCc2cc(=O)oc3ccc4ccccc4c23)c(O)c1`, the MIC in test [1] came to 100 µg/mL (≈ 246 µM); in test [2] it was 0.2 µg/mL (≈ 0.492 µM); in test [3], 100 µg/mL (≈ 246 µM); in test [4] it was 0.4 µg/mL (≈ 0.984 µM); in test [5], 100 µg/mL (≈ 246 µM); in test [6], 100 µg/mL (≈ 246 µM).

Take `O=C(O)c1cn(C2CC2)c2cc(N3CCNCC3)c(F)cc2c1=O` [CIPROFLOXACIN]: the minimal inhibitory concentration (MIC) in test [2] and in test [4] was 2 µg/mL (≈ 6.04 µM) throughout.

Take `OC(Cn1cncn1)(Cn1cncn1)c1ccc(F)cc1F` [FLUCONAZOLE]: the MIC in test [1] stood at 16 µg/mL (≈ 52.2 µM); in test [5], 8 µg/mL (≈ 26.1 µM).
